≈ marks a conversion by molar mass, not a printed value.
Key:
[1] = Cmax in Wistar Hannover rat at 500 umol/kg, po qd measured on day 1; details: in vivo
Rattus norvegicus [2] = assay: Drug level in Wistar Hannover rat treated with [14C]-AZ'7847 at 500 umol/kg, po qd administered for 7 days measured on day 7 by radio monitoring method; format: ADME, organism-based; details: in vivo, 168 h
[3] = Cmax in Wistar Hannover rat at 2000 umol/kg, po qd measured on day 1; details: in vivo
Rattus norvegicus [4] = assay: Toxicity in Wistar Hannover rat kidney assessed as crystals in urine at 500 to 2000 umol/kg, po qd administered for 7 days measured on day 7; format: organism-based; details: in vivo, 168 h
Rattus norvegicus [5] = assay: Toxicity in Wistar Hannover rat kidney assessed as increase in plasma creatinine level at 500 to 2000 umol/kg, po qd administered for 7 days measured on day 7; format: organism-based; details: in vivo, 168 h
How it was run: (§1)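 Wistar Hannover rats, about 8 weeks old, were acclimatized about 2 weeks and randomized by body weight. Dosing was by oral gavage (10 ml/kg) once daily for 7 days, with vehicle controls. At the end of dosing, plasma (lithium heparin) was taken from the orbital plexus under isoflurane/oxygen anaesthesia, and urea and creatinine were measured.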

[6] = AUC (0 to 24 hrs) in Wistar Hannover rat at 500 umol/kg, po qd measured on day 1; details: plasma
[7] = AUC (0 to 24 hrs) in Sprague-Dawley rat at 500 umol/kg, po qd administered for 7 days measured on day 7; format: ADME, organism-based; set-up: dose 500 umol/kg, time < 24 hr, route oral; details: plasma
How it was run: (§2)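 Toxicity study 2: 2 female satellite rats per dose group. Dosing was once daily by oral gavage (10 ml/kg) for 7 days. Tail-vein EDTA blood was taken at 2, 4, 6, 7 and 24 h on day 1 and on day 7, then chilled and centrifuged to plasma. Parent and M1 were quantified by LC-MS/MS, with M1 measured in negative electrospray mode.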

[8] = Cmax in Sprague-Dawley rat at 2000 umol/kg, po qd administered for 7 days measured on day 7; format: ADME, organism-based; set-up: dose 2000 umol/kg, route oral; details: in vivo
How it was run: as §2

Rattus norvegicus [9] = assay: Toxicity in Wistar Hannover rat kidney assessed as histopathogical changes at 500 to 2000 umol/kg, po qd administered for 7 days measured on day 8 by hematoxylin/eosin staining-based light microscopic analysis; format: organism-based; details: in vivo, 168 h
How it was run: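 Wistar Hannover rats, about 8 weeks old, were gavaged once daily (10 ml/kg) for 7 days. One day after the last dose they were killed by carotid exsanguination under isoflurane/oxygen. Kidneys were fixed in buffered formalin, embedded in paraffin, sectioned, stained with hematoxylin and eosin, and examined by light microscopy.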

Rattus norvegicus [10] = assay: Toxicity in Wistar Hannover rat kidney assessed as increase in plasma urea level at 500 to 2000 umol/kg, po qd administered for 7 days measured on day 7; format: organism-based; details: in vivo, 168 h
How it was run: as §1

[11] = AUC (0 to 24 hrs) in Sprague-Dawley rat at 2000 umol/kg, po qd administered for 7 days measured on day 7; format: ADME, organism-based; set-up: time < 24 hr, dose 2000 umol/kg, route oral; details: plasma
How it was run: as §2

[12] = Solubility in rat urine at pH 7 after 5 hrs; format: physicochemical
How it was run: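 Samples in rat urine at pH 7.0 were incubated at 37°C for 5 hours. They were analysed by HPLC on a C18 column with photodiode array and single mass detection.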

[13] = Cmax in Sprague-Dawley rat at 500 umol/kg, po qd administered for 7 days measured on day 7; format: ADME, organism-based; set-up: dose 500 umol/kg, route oral; details: in vivo
How it was run: as §2

[14] = AUC (0 to 24 hrs) in Wistar Hannover rat at 2000 umol/kg, po qd measured on day 1; details: plasma
Rattus norvegicus [15] = assay: Drug metabolism in Wistar Hannover rat assessed as formation of benzene-1,2-disulfonamide metabolite M1 in plasma at 500 umol/kg, po qd administered for 7 days measured on day 7 by radio monitoring method; format: ADME, organism-based; details: in vivo, 168 h
Hepatocyte [16] = assay: Drug level in Sprague-Dawley rat hepatocytes treated with AZ'7847 at 1 to 10 uM by LC-MS analysis; format: ADME, cell-based
How it was run: (§3)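 Metabolic profiling in rat hepatocytes at 1 × 10^6 cells/ml in William's medium, shaken gently at 37°C under 5% CO2. Substrate was tested at two concentrations (1 and 10). For radio detection, a 14C-labelled substrate was separated on an Atlantis T3 column (1 ml/min) with a 1:20 split to the MS and a flow scintillation monitor.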

Hepatocyte [17] = assay: Drug level in Sprague-Dawley rat hepatocytes treated with AZ'7847 at 1 to 10 uM by radio monitoring method; format: ADME, cell-based
How it was run: as §3

SMILES	Cmax [1] [µM]	Drug metabolism (Rattus norvegicus [2])	Cmax [3] [µM]	Activity (Rattus norvegicus [4])	Activity (Rattus norvegicus [5])	AUC(0-t) at 24 h [6] [µM·h]	AUC at 24 h [7] [µM·h]	Cmax [8] [µM]	Activity (Rattus norvegicus [9])	Activity (Rattus norvegicus [10])	AUC at 24 h [11] [µM·h]	solubility at 5 h [12] [µM]	Cmax [13] [µM]	AUC(0-t) at 24 h [14] [µM·h]	Drug metabolism (Rattus norvegicus [15])	Drug metabolism (Hepatocyte [16])	Drug metabolism (Hepatocyte [17])
NS(=O)(=O)c1ccccc1S(N)(=O)=O	57	metabolite_detected	66	Toxic	Non-toxic	1080	1300	80	Non-toxic	Non-toxic	1250	83 (≈ 19.6 µg/mL)	70	1150	–	–	–
NS(=O)(=O)c1ccccc1S(=O)(=O)N[14C](=O)c1ccc(C#Cc2ccccc2)cc1	–	–	–	–	–	–	–	–	–	–	–	–	–	–	metabolite_detected	–	–
O=[14C](O)c1ccc(C#Cc2ccccc2)cc1	–	metabolite_detected	–	–	–	–	–	–	–	–	–	–	–	–	–	metabolite_detected	metabolite_detected
